{"source": "ChEMBL document CHEMBL5303300", "about": "“EUbOPEN Chemogenomics Library - Multiplex” (2023)", "test_system": "U2OS", "assay": "Multiplex assay against U2OS", "type": "toxicity, cell-based", "settings": "human, number of replicates 2", "method_in_brief": "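Live cells were stained at seeding with Hoechst33342, BioTracker Green Microtubule Cytoskeleton Dye, MitoTracker Red and Annexin V Alexa Fluor 680. Following compound addition, they were imaged on a CQ1 microscope at 37°C and 5% CO2 and gated by CellPathfinder machine learning into Hoechst high-intensity objects or normal cells, with normal cells split into healthy, pyknosed or fragmented nuclei and pyknosed cells into mitotic or apoptotic. Tubulin, mitochondrial-mass and membrane-permeability phenotypes are per cents of healthy-nucleus cells.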", "key": {"[1]": {"settings": "12 h, 1 µM, compound concentration 1 uM"}, "[2]": {"settings": "12 h, 10 µM, compound concentration 10 uM"}, "[3]": {"settings": "24 h, 1 µM, compound concentration 1 uM"}, "[4]": {"settings": "24 h, 10 µM, compound concentration 10 uM"}, "[5]": {"settings": "48 h, 1 µM, compound concentration 1 uM"}, "[6]": {"settings": "48 h, 10 µM, compound concentration 10 uM"}}, "note": "Values joined by “and” are separate entries in the source; they are usually repeats but may differ in a detail not shown here. Equal entries are not always repeated.", "data": [{"molecule": "CC(C)N(CCCCOCC(=O)NS(C)(=O)=O)c1cnc(-c2ccccc2)c(-c2ccccc2)n1", "note": "[SELEXIPAG]", "values": [{"measurement": "Population Apoptotic (%)", "setting": "[1]", "result": "100% and 38%"}, {"measurement": "Population Fragmented Nuclei (%)", "setting": "[1]", "result": "14% and 4%"}, {"measurement": "Population Healthy Nuclei (%)", "setting": "[1]", "result": "76% and 84%"}, {"measurement": "Population Hoechst High Intensity Objects (%)", "setting": "[1]", "result": 0, "unit": "%"}, {"measurement": "Population Membrane Permeable-Phenotype (%)", "setting": "[1]", "result": "0% and 1%"}, {"measurement": "Population Mitochondria Different-Phenotype (%)", "setting": "[1]", "result": "6% and 0%"}, {"measurement": "Population Normal (%)", "setting": "[1]", "result": "100% and 99%"}, {"measurement": "Population Pyknosed Nuclei (%)", "setting": "[1]", "result": "9% and 11%"}, {"measurement": "Population Tubulin-Different-Phenotype (%)", "setting": "[1]", "result": "81% and 85%"}, {"measurement": "Population Apoptotic (%)", "setting": "[2]", "result": "33% and 45%"}, {"measurement": "Population Fragmented Nuclei (%)", "setting": "[2]", "result": "11% and 3%"}, {"measurement": "Population Healthy Nuclei (%)", "setting": "[2]", "result": "82% and 88%"}, {"measurement": "Population Hoechst High Intensity Objects (%)", "setting": "[2]", "result": 0, "unit": "%"}, {"measurement": "Population Membrane Permeable-Phenotype (%)", "setting": "[2]", "result": "2% and 1%"}, {"measurement": "Population Mitochondria Different-Phenotype (%)", "setting": "[2]", "result": 0, "unit": "%"}, {"measurement": "Population Mitotic Cells (%)", "setting": "[2]", "result": "66% and 54%"}, {"measurement": "Population Normal (%)", "setting": "[2]", "result": "100% and 99%"}, {"measurement": "Population Pyknosed Nuclei (%)", "setting": "[2]", "result": "6% and 8%"}, {"measurement": "Population Tubulin-Different-Phenotype (%)", "setting": "[2]", "result": "97% and 87%"}, {"measurement": "Population Apoptotic (%)", "setting": "[3]", "result": "50% and 46%"}, {"measurement": "Population Fragmented Nuclei (%)", "setting": "[3]", "result": "5% and 2%"}, {"measurement": "Population Healthy Nuclei (%)", "setting": "[3]", "result": "88% and 89%"}, {"measurement": "Population Hoechst High Intensity Objects (%)", "setting": "[3]", "result": 0, "unit": "%"}, {"measurement": "Population Membrane Permeable-Phenotype (%)", "setting": "[3]", "result": "3% and 1%"}, {"measurement": "Population Mitochondria Different-Phenotype (%)", "setting": "[3]", "result": 0, "unit": "%"}, {"measurement": "Population Mitotic Cells (%)", "setting": "[3]", "result": "50% and 53%"}, {"measurement": "Population Normal (%)", "setting": "[3]", "result": 100, "unit": "%"}, {"measurement": "Population Pyknosed Nuclei (%)", "setting": "[3]", "result": "5% and 8%"}, {"measurement": "Population Tubulin-Different-Phenotype (%)", "setting": "[3]", "result": "84% and 91%"}, {"measurement": "Population Apoptotic (%)", "setting": "[4]", "result": "75% and 46%"}, {"measurement": "Population Healthy Nuclei (%)", "setting": "[4]", "result": "73% and 89%"}, {"measurement": "Population Hoechst High Intensity Objects (%)", "setting": "[4]", "result": 0, "unit": "%"}, {"measurement": "Population Membrane Permeable-Phenotype (%)", "setting": "[4]", "result": "0% and 1%"}, {"measurement": "Population Mitochondria Different-Phenotype (%)", "setting": "[4]", "result": 0, "unit": "%"}, {"measurement": "Population Mitotic Cells (%)", "setting": "[4]", "result": "25% and 53%"}, {"measurement": "Population Normal (%)", "setting": "[4]", "result": "100% and 99%"}, {"measurement": "Population Pyknosed Nuclei (%)", "setting": "[4]", "result": 6, "unit": "%"}, {"measurement": "Population Tubulin-Different-Phenotype (%)", "setting": "[4]", "result": "100% and 94%"}, {"measurement": "Population Apoptotic (%)", "setting": "[5]", "result": "22% and 50%"}, {"measurement": "Population Healthy Nuclei (%)", "setting": "[5]", "result": "67% and 94%"}, {"measurement": "Population Hoechst High Intensity Objects (%)", "setting": "[5]", "result": 0, "unit": "%"}, {"measurement": "Population Membrane Permeable-Phenotype (%)", "setting": "[5]", "result": "0% and 1%"}, {"measurement": "Population Mitochondria Different-Phenotype (%)", "setting": "[5]", "result": 0, "unit": "%"}, {"measurement": "Population Mitotic Cells (%)", "setting": "[5]", "result": "77% and 50%"}, {"measurement": "Population Normal (%)", "setting": "[5]", "result": 100, "unit": "%"}, {"measurement": "Population Tubulin-Different-Phenotype (%)", "setting": "[5]", "result": "85% and 93%"}, {"measurement": "Population Apoptotic (%)", "setting": "[6]", "result": "36% and 56%"}, {"measurement": "Population Fragmented Nuclei (%)", "setting": "[6]", "result": "6% and 4%"}, {"measurement": "Population Healthy Nuclei (%)", "setting": "[6]", "result": "83% and 90%"}, {"measurement": "Population Hoechst High Intensity Objects (%)", "setting": "[6]", "result": 0, "unit": "%"}, {"measurement": "Population Membrane Permeable-Phenotype (%)", "setting": "[6]", "result": 1, "unit": "%"}, {"measurement": "Population Mitochondria Different-Phenotype (%)", "setting": "[6]", "result": 0, "unit": "%"}, {"measurement": "Population Mitotic Cells (%)", "setting": "[6]", "result": "63% and 43%"}, {"measurement": "Population Normal (%)", "setting": "[6]", "result": "100% and 99%"}, {"measurement": "Population Pyknosed Nuclei (%)", "setting": "[6]", "result": "9% and 4%"}, {"measurement": "Population Tubulin-Different-Phenotype (%)", "setting": "[6]", "result": "97% and 94%"}]}, {"molecule": "C[C@@H](Oc1cc(-n2cnc3ccc(OC4CCN(C)CC4)cc32)sc1C(N)=O)c1ccccc1Cl", "note": "[GSK-579289A]", "values": [{"measurement": "Population Apoptotic (%)", "setting": "[1]", "result": "100% and 47%"}, {"measurement": "Population Fragmented Nuclei (%)", "setting": "[1]", "result": "4% and 6%"}, {"measurement": "Population Healthy Nuclei (%)", "setting": "[1]", "result": 78, "unit": "%"}, {"measurement": "Population Hoechst High Intensity Objects (%)", "setting": "[1]", "result": 0, "unit": "%"}, {"measurement": "Population Membrane Permeable-Phenotype (%)", "setting": "[1]", "result": "24% and 17%"}, {"measurement": "Population Normal (%)", "setting": "[1]", "result": "100% and 99%"}, {"measurement": "Population Pyknosed Nuclei (%)", "setting": "[1]", "result": "16% and 15%"}, {"measurement": "Population Tubulin-Different-Phenotype (%)", "setting": "[1]", "result": "33% and 43%"}, {"measurement": "Population Apoptotic (%)", "setting": "[2]", "result": "78% and 61%"}, {"measurement": "Population Fragmented Nuclei (%)", "setting": "[2]", "result": "9% and 23%"}, {"measurement": "Population Healthy Nuclei (%)", "setting": "[2]", "result": "64% and 47%"}, {"measurement": "Population Hoechst High Intensity Objects (%)", "setting": "[2]", "result": "2% and 0%"}, {"measurement": "Population Membrane Permeable-Phenotype (%)", "setting": "[2]", "result": "55% and 27%"}, {"measurement": "Population Mitochondria Different-Phenotype (%)", "setting": "[2]", "result": "69% and 72%"}, {"measurement": "Population Mitotic Cells (%)", "setting": "[2]", "result": "22% and 38%"}, {"measurement": "Population Normal (%)", "setting": "[2]", "result": "97% and 100%"}, {"measurement": "Population Pyknosed Nuclei (%)", "setting": "[2]", "result": "26% and 28%"}, {"measurement": "Population Tubulin-Different-Phenotype (%)", "setting": "[2]", "result": "97% and 95%"}, {"measurement": "Population Apoptotic (%)", "setting": "[3]", "result": "100% and 78%"}, {"measurement": "Population Fragmented Nuclei (%)", "setting": "[3]", "result": "9% and 4%"}, {"measurement": "Population Healthy Nuclei (%)", "setting": "[3]", "result": "84% and 76%"}, {"measurement": "Population Hoechst High Intensity Objects (%)", "setting": "[3]", "result": 0, "unit": "%"}, {"measurement": "Population Membrane Permeable-Phenotype (%)", "setting": "[3]", "result": "14% and 23%"}, {"measurement": "Population Mitotic Cells (%)", "setting": "[3]", "result": "0% and 21%"}, {"measurement": "Population Normal (%)", "setting": "[3]", "result": "100% and 99%"}, {"measurement": "Population Pyknosed Nuclei (%)", "setting": "[3]", "result": "6% and 18%"}, {"measurement": "Population Tubulin-Different-Phenotype (%)", "setting": "[3]", "result": "33% and 46%"}, {"measurement": "Population Apoptotic (%)", "setting": "[4]", "result": "78% and 81%"}, {"measurement": "Population Fragmented Nuclei (%)", "setting": "[4]", "result": "8% and 5%"}, {"measurement": "Population Healthy Nuclei (%)", "setting": "[4]", "result": "41% and 52%"}, {"measurement": "Population Hoechst High Intensity Objects (%)", "setting": "[4]", "result": "4% and 0%"}, {"measurement": "Population Membrane Permeable-Phenotype (%)", "setting": "[4]", "result": "52% and 83%"}, {"measurement": "Population Mitochondria Different-Phenotype (%)", "setting": "[4]", "result": "84% and 67%"}, {"measurement": "Population Mitotic Cells (%)", "setting": "[4]", "result": "21% and 18%"}, {"measurement": "Population Normal (%)", "setting": "[4]", "result": "95% and 99%"}, {"measurement": "Population Pyknosed Nuclei (%)", "setting": "[4]", "result": "50% and 41%"}, {"measurement": "Population Tubulin-Different-Phenotype (%)", "setting": "[4]", "result": "100% and 98%"}, {"measurement": "Population Apoptotic (%)", "setting": "[5]", "result": "95% and 75%"}, {"measurement": "Population Healthy Nuclei (%)", "setting": "[5]", "result": "60% and 55%"}, {"measurement": "Population Hoechst High Intensity Objects (%)", "setting": "[5]", "result": 0, "unit": "%"}, {"measurement": "Population Membrane Permeable-Phenotype (%)", "setting": "[5]", "result": "33% and 19%"}, {"measurement": "Population Normal (%)", "setting": "[5]", "result": 100, "unit": "%"}, {"measurement": "Population Pyknosed Nuclei (%)", "setting": "[5]", "result": "31% and 21%"}, {"measurement": "Population Tubulin-Different-Phenotype (%)", "setting": "[5]", "result": "56% and 38%"}, {"measurement": "Population Apoptotic (%)", "setting": "[6]", "result": "100% and 95%"}, {"measurement": "Population Fragmented Nuclei (%)", "setting": "[6]", "result": "9% and 12%"}, {"measurement": "Population Healthy Nuclei (%)", "setting": "[6]", "result": "19% and 12%"}, {"measurement": "Population Hoechst High Intensity Objects (%)", "setting": "[6]", "result": 4, "unit": "%"}, {"measurement": "Population Membrane Permeable-Phenotype (%)", "setting": "[6]", "result": "100% and 95%"}, {"measurement": "Population Mitochondria Different-Phenotype (%)", "setting": "[6]", "result": "50% and 70%"}, {"measurement": "Population Mitotic Cells (%)", "setting": "[6]", "result": "0% and 4%"}, {"measurement": "Population Normal (%)", "setting": "[6]", "result": 95, "unit": "%"}, {"measurement": "Population Pyknosed Nuclei (%)", "setting": "[6]", "result": "70% and 74%"}, {"measurement": "Population Tubulin-Different-Phenotype (%)", "setting": "[6]", "result": "100% and 95%"}]}]}
